Experimental data as given in PMC4203514 (Autophagy, 2014).

How the values were obtained:
[1] = tested on: patients with advanced solid tumors; test: Treatment-related adverse events by grade; format: in vivo, human
Summary of the method: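 Patients who took at least one dose of the oral test compound, given with a dose-intense oral alkylating agent, were evaluable for toxicity. Adverse events were graded by NCI Common Toxicity Criteria v3.0, and haematological toxicities were attributed to the alkylating agent. Complete blood counts were done weekly for the first 6 wk and biweekly thereafter. Treatment ran in 28 d cycles.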

[2] = Population pharmacokinetics of HCQ in whole blood; format: in vivo, human; conditions: for Vd/F: human, oral, Vc/F, apparent central volume of distribution
Summary of the method: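 Whole blood was sampled in sodium heparin pre-dose and at 2, 4, 8 and 12 wk and 6 mo, then stored at −70 °C. Samples were assayed in duplicate by HPLC-MS/MS with a deuterated internal standard against a 1/x-weighted linear curve (1–5000 ng/mL; LLOQ 1.0 ng/mL). One- and two-compartment first-order models were fitted by nonlinear mixed-effects (Lindstrom-Bates) with log-normal inter-individual variability. Precision came from 1000 bootstrap runs, and individual parameters were used for profile simulations.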

[3] = all patients (37 evaluable for toxicities)
[4] = population PK, 1000 bootstrap runs
[5] = population PK, whole blood, 35 patients

SMILES: CCN(CCO)CCCC(C)Nc1ccnc2cc(Cl)ccc12 (stereo not drawn) [HCQ, hydroxychloroquine]
- Anorexia G1/G2 ([1]; HCQ 800 mg (n = 15) with TMZ): 5 (33) No. (%)
- Constipation G1/G2 ([1]; HCQ 800 mg (n = 15) with TMZ): 4 (27) No. (%)
- Diarrhea G1/G2 ([1]; HCQ 800 mg (n = 15) with TMZ): 2 (13) No. (%)
- Dyspepsia G1/G2 ([1]; HCQ 800 mg (n = 15) with TMZ): 1 (7) No. (%)
- Fatigue G1/G2 ([1]; HCQ 800 mg (n = 15) with TMZ): 7 (47) No. (%)
- Headaches G1/G2 ([1]; HCQ 800 mg (n = 15) with TMZ): 2 (13) No. (%)
- Leukopenia G3/G4 ([1]; HCQ 800 mg (n = 15) with TMZ): 1 (7) No. (%)
- Lymphopenia G1/G2 ([1]; HCQ 800 mg (n = 15) with TMZ): 3 (20) No. (%)
- Lymphopenia G3/G4 ([1]; HCQ 800 mg (n = 15) with TMZ): 1 (7) No. (%)
- Myalgias G1/G2 ([1]; HCQ 800 mg (n = 15) with TMZ): 1 (7) No. (%)
- Nausea G1/G2 ([1]; HCQ 800 mg (n = 15) with TMZ): 6 (40) No. (%)
- Neutropenia G3/G4 ([1]; HCQ 800 mg (n = 15) with TMZ): 2 (13) No. (%)
- Pruritus G1/G2 ([1]; HCQ 800 mg (n = 15) with TMZ): 1 (7) No. (%)
- Rash G1/G2 ([1]; HCQ 800 mg (n = 15) with TMZ): 2 (13) No. (%)
- Taste change G1/G2 ([1]; HCQ 800 mg (n = 15) with TMZ): 1 (7) No. (%)
- Thrombocytopenia G3/G4 ([1]; HCQ 800 mg (n = 15) with TMZ): 2 (13) No. (%)
- Vomiting G1/G2 ([1]; HCQ 800 mg (n = 15) with TMZ): 3 (20) No. (%)
- Abdominal pain G1/G2 ([1]; HCQ 1000 mg (n = 7) with TMZ): 2 (29) No. (%)
- Anemia G3/G4 ([1]; HCQ 1000 mg (n = 7) with TMZ): 1 (14) No. (%)
- Anorexia G1/G2 ([1]; HCQ 1000 mg (n = 7) with TMZ): 1 (14) No. (%)
- Constipation G1/G2 ([1]; HCQ 1000 mg (n = 7) with TMZ): 1 (14) No. (%)
- Diarrhea G1/G2 ([1]; HCQ 1000 mg (n = 7) with TMZ): 3 (43) No. (%)
- Dizziness G1/G2 ([1]; HCQ 1000 mg (n = 7) with TMZ): 1 (14) No. (%)
- Fatigue G1/G2 ([1]; HCQ 1000 mg (n = 7) with TMZ): 5 (71) No. (%)
- Headaches G1/G2 ([1]; HCQ 1000 mg (n = 7) with TMZ): 1 (14) No. (%)
- Lymphopenia G1/G2 ([1]; HCQ 1000 mg (n = 7) with TMZ): 1 (14) No. (%)
- Nausea G1/G2 ([1]; HCQ 1000 mg (n = 7) with TMZ): 5 (71) No. (%)
- Pruritus G1/G2 ([1]; HCQ 1000 mg (n = 7) with TMZ): 1 (14) No. (%)
- Rash G3/G4 ([1]; HCQ 1000 mg (n = 7) with TMZ): 1 (14) No. (%)
- Taste change G1/G2 ([1]; HCQ 1000 mg (n = 7) with TMZ): 1 (14) No. (%)
- Thrombocytopenia G1/G2 ([1]; HCQ 1000 mg (n = 7) with TMZ): 2 (29) No. (%)
- Vomiting G1/G2 ([1]; HCQ 1000 mg (n = 7) with TMZ): 2 (29) No. (%)
- Anemia G1/G2 ([1]; HCQ 1200 mg (n = 8) with TMZ): 1 (13) No. (%)
- Anorexia G1/G2 ([1]; HCQ 1200 mg (n = 8) with TMZ): 3 (38) No. (%)
- Bradycardia G1/G2 ([1]; HCQ 1200 mg (n = 8) with TMZ): 1 (13) No. (%)
- Constipation G1/G2 ([1]; HCQ 1200 mg (n = 8) with TMZ): 2 (25) No. (%)
- Diarrhea G1/G2 ([1]; HCQ 1200 mg (n = 8) with TMZ): 2 (25) No. (%)
- Fatigue G1/G2 ([1]; HCQ 1200 mg (n = 8) with TMZ): 7 (88) No. (%)
- Hypotension G1/G2 ([1]; HCQ 1200 mg (n = 8) with TMZ): 1 (13) No. (%)
- Lymphopenia G3/G4 ([1]; HCQ 1200 mg (n = 8) with TMZ): 1 (13) No. (%)
- Nausea G1/G2 ([1]; HCQ 1200 mg (n = 8) with TMZ): 4 (50) No. (%)
- Nausea G3/G4 ([1]; HCQ 1200 mg (n = 8) with TMZ): 1 (13) No. (%)
- Rash G1/G2 ([1]; HCQ 1200 mg (n = 8) with TMZ): 1 (13) No. (%)
- Thrombocytopenia G1/G2 ([1]; HCQ 1200 mg (n = 8) with TMZ): 1 (13) No. (%)
- Vomiting G1/G2 ([1]; HCQ 1200 mg (n = 8) with TMZ): 2 (25) No. (%)
- Vomiting G3/G4 ([1]; HCQ 1200 mg (n = 8) with TMZ): 1 (13) No. (%)
- ≥ grade 1 treatment-related anorexia [1, 3]: 35%
- ≥ grade 1 treatment-related constipation [1, 3]: 22%
- ≥ grade 1 treatment-related diarrhea [1, 3]: 24%
- ≥ grade 1 treatment-related fatigue [1, 3]: 97%
- ≥ grade 1 treatment-related nausea [1, 3]: 65%
- Vd/F ([2]; whole blood, bootstrap estimate, population PK, 1000 bootstrap runs): 500 L
- Vd/F ([2]; whole blood, model estimate, population PK, 35 patients): 486 L
- Cl/F, apparent oral clearance, bootstrap estimate [2, 4]: 10.085 L/h
- Ka, absorption rate constant, bootstrap estimate [2, 4]: 0.999 h⁻¹
- Vp/F, apparent peripheral volume of distribution, bootstrap estimate [2, 4]: 1400.415 L
- Cl/F, apparent oral clearance, model estimate [2, 5]: 9.975 L/h
- Ka, absorption rate constant, model estimate [2, 5]: 0.998 h⁻¹
- Vp/F, apparent peripheral volume of distribution, model estimate [2, 5]: 1406.52 L
- Time to steady-state HCQ blood concentration, on average ([2]; simulated for individual patients with final PK model, (16 d)): 400 h
